What was measured:
Salmonella typhimurium [1] = test: Mutagenic activity in Salmonella typhimurium TA 100 at 5 to 100 ug by Ames test in presence of Fischer-344 rat liver S9 fraction; format: toxicity, organism-based, Salmonella enterica subsp. enterica serovar Typhimurium
Method in brief: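 TA100 plate-incorporation assay: compound in 50 µL Me₂SO, 0.1 mL overnight broth culture, 200 µL S-9 mix and 2 mL top agar (45 °C), poured on minimal glucose agar. S-9 from Aroclor 1254-induced rats (500 mg/kg, 5 days earlier); mix per mL: 100 µmol K phosphate pH 7.4, 8 µmol MgCl₂, 5 µmol G6P, 4 µmol NADP⁺. His⁺ revertants/plate, mean of four trials.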

Salmonella typhimurium [2] = test: Toxicity in Salmonella typhimurium TA 100 at 5 to 100 ug in presence of Fischer-344 rat liver S9 fraction; format: organism-based, Salmonella enterica subsp. enterica serovar Typhimurium
Method in brief: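 Percent survivors were measured with diluted TA100 broth culture under the same S-9 plating conditions as the mutagenicity assay, except that excess histidine was added to the top agar.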

Salmonella typhimurium [3] = test: Mutagenic activity in Salmonella typhimurium TA 100 at 5 to 100 ug by Ames test in presence of Fischer-344 rat liver S9 fraction relative to 5-methylchrysene
Salmonella typhimurium [4] = test: Mutagenic activity in Salmonella typhimurium TA 100 at 5 to 100 ug by Ames test in absence of Fischer-344 rat liver S9 fraction; format: toxicity, organism-based, Salmonella enterica subsp. enterica serovar Typhimurium; settings: in vivo
Salmonella typhimurium [5] = test: Mutagenic activity in Salmonella typhimurium TA 100 at 50 ug by Ames test in absence of Fischer-344 rat liver S9 fraction; format: toxicity, organism-based, Salmonella enterica subsp. enterica serovar Typhimurium; settings: in vivo

SMILES	Activity (Salmonella typhimurium [1])	Activity (Salmonella typhimurium [2])	Activity (Salmonella typhimurium [3])	Activity (Salmonella typhimurium [4])	Activity (Salmonella typhimurium [5])
Cc1cc2ccccc2c2ccc3ccccc3c12	Toxic	Non-toxic			
Cc1cc2ccccc2c2c(C)cc3ccccc3c12	Toxic	Non-toxic			
OCc1cc2ccccc2c2ccc3ccccc3c12		Non-toxic	Non-toxic		
CC(=O)OCc1cc2ccccc2c2ccc3ccccc3c12		Non-toxic	Non-toxic		
COC(=O)c1cc2ccccc2c2ccc3ccccc3c12		Non-toxic	Non-toxic		
OCc1cc2ccccc2c2ccc3c(c12)CCCC3		Non-toxic	Non-toxic		
COC(=O)c1cc2ccccc2c2ccc3c(c12)CCCC3		Non-toxic	Non-toxic		
O=c1oc2cccc3ccc4c5ccccc5cc1c4c32	Toxic	Non-toxic		Non-toxic	
Cc1cc2ccccc2c2ccc3c(c12)C=CC(O)C3O (stereo not drawn)					Toxic
